# “And” between values parts separate entries of the source, which are not always exact repeats. Identical values can stand only once.
# Biological target: T1, Renin (Homo sapiens) (UniProt P00797)
# T1 sequence (whole entry): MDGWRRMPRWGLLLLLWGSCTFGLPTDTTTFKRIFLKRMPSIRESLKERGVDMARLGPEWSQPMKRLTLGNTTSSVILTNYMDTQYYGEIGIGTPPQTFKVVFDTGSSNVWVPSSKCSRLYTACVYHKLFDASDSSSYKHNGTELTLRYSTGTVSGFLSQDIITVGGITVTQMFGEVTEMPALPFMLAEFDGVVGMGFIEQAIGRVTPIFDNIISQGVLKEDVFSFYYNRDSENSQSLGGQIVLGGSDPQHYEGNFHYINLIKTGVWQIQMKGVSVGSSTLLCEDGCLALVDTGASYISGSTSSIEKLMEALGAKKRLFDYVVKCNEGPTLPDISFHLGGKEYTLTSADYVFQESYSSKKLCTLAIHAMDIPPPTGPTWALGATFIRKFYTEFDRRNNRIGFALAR
# Assay: Inhibition of human recombinant renin at 1 uM
row,Compound,inhibition [%]
1,COC(=O)C(O)[C@H](CC1CCCCC1)NC(=O)C(CC(C)C)NC(=O)[C@H](Cc1ccccc1)N1C(=O)c2ccccc2C1=O (stereo not given in full),45
2,COC(=O)C(O)[C@H](CC1CCCCC1)NC(=O)C(CC(C)C)NC(=O)[C@H](Cc1ccccc1)N1CC(C)(C)OC1=O (stereo not given in full),86.4
3,COC(=O)C(O)[C@H](CC1CCCCC1)NC(=O)C(CC(C)C)NC(=O)[C@H](Cc1ccccc1)N1C(=O)OC(C)(C)C1C (stereo not given in full),76

# Biological target: T2, Renin (Homo sapiens, UniProt P00797)
# T2 sequence (P00797 whole entry): T1 sequence (whole entry)
# Assay: Inhibition of human recombinant renin
# Summary of the method: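 Recombinant human renin (0.05 GU/mL, set to generate 30-40 ng A1/mL per h) incubated with 20 μM human renin substrate stock, pH 5.7 phosphate buffer with BSA, EDTA and PMSF, 1% DMSO final, 37 °C for 1 h; 4 °C blank tubes. RIA (3 h room temperature, γ counting) against standard curve; IC50 reported.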
row,Compound,IC50
1,CCC[C@H](NC(=O)[C@H](Cc1ccccc1)N1Cc2ccccc2C1=O)C(=O)N[C@@H](CC1CCCCC1)C(O)C(=O)OC(C)C (stereo not given in full),8.9 nM
2,CC(C)CC(NC(=O)[C@H](Cc1ccccc1)N1Cc2ccccc2C1=O)C(=O)N[C@@H](CC1CCCCC1)C(O)C(=O)OC(C)C (stereo not given in full),36 nM
3,CCCC[C@H](NC(=O)[C@H](Cc1ccccc1)N1Cc2ccccc2C1=O)C(=O)N[C@@H](CC1CCCCC1)C(O)C(=O)OC(C)C (stereo not given in full),16 nM
4,COC(=O)C(O)[C@H](CC1CCCCC1)NC(=O)C(Cc1cnc[nH]1)NC(=O)[C@H](Cc1ccccc1)N1Cc2ccccc2C1=O (stereo not given in full),186 nM
5,CC(C)CC(NC(=O)[C@H](Cc1ccccc1)N1Cc2cccc3cccc(c23)C1=O)C(=O)N[C@@H](CC1CCCCC1)C(O)C(=O)OC(C)C (stereo not given in full),80 nM
6,COC(=O)C(O)[C@H](CC1CCCCC1)NC(=O)C(CC(C)C)NC(=O)[C@H](Cc1ccccc1)NC(=O)OC(C)(C)C (stereo not given in full),8 nM and 24 nM
7,COC(=O)C(O)[C@H](CC1CCCCC1)NC(=O)C(CC(C)C)NC(=O)[C@H](Cc1ccccc1)N1Cc2ccccc2C1=O (stereo not given in full),23 nM
8,COC(=O)C(O)[C@H](CC1CCCCC1)NC(=O)C(CC(C)C)NC(=O)[C@H](Cc1ccccc1)N1Cc2ncccc2C1=O (stereo not given in full),207 nM
9,CC(C)CC(NC(=O)[C@H](Cc1ccccc1)N1Cc2nccn2C1=O)C(=O)N[C@@H](CC1CCCCC1)C(O)C(=O)OC(C)C (stereo not given in full),100 nM
10,CC(C)CC(NC(=O)[C@H](Cc1ccccc1)N1CCCC1=O)C(=O)N[C@@H](CC1CCCCC1)C(O)C(=O)OC(C)C (stereo not given in full),157 nM
11,COC(=O)C(O)[C@H](CC1CCCCC1)NC(=O)C(CC(C)C)NC(=O)[C@H](Cc1ccccc1)N1C(=O)c2cccc3cccc(c23)C1=O (stereo not given in full),391 nM
12,CC(C)CC(NC(=O)[C@H](Cc1ccccc1)N1CC2CCCN2C1=O)C(=O)N[C@@H](CC1CCCCC1)C(O)C(=O)OC(C)C (stereo not given in full),141 nM

# — ChEMBL document CHEMBL1125388, “New modified heterocyclic phenylalanine derivatives. Incorporation into potent inhibitors of human renin” (J Med Chem, 1992)
